One series concerns PDE5. The note with it: ref Bischoff, 2004; cited from earlier work.
A short description of series [1]: Stability of TAD in rat plasma under storage and processing conditions. The series is classed as in vitro ADME. The settings on record: for Processed sample stability, RE% / Processed sample stability, calculated conc. (Mean ± SD): autosampler, room temperature 24 h; for Freeze–thaw stability, RE% / Freeze–thaw stability, calculated conc. (Mean ± SD): three freeze–thaw cycles; for Long term stability, RE% / Long term stability, calculated conc. (Mean ± SD): −30 °C for 30 days. The procedure, abridged: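 Test compound spiked into blank rat plasma as QC samples at 0.5, 10 and 100 ng mL−1. Conditions: bench-top thaw at room temperature for 6 h (triplicates); −30 °C for 30 days; three freeze–thaw cycles (24 h at −30 °C, ambient thaw); processed samples held in the autosampler at room temperature for 24 h. Quantified by FPSE-UPLC-ESI-MS/MS, with peak areas compared against freshly prepared QCs; acceptance RE <15%.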

[2] abbreviates: actual conc. 0.5 ng mL^-1, room temperature 6 h.

As to `CCCc1nn(C)c2c(=O)[nH]c(-c3cc(S(=O)(=O)N4CCN(C)CC4)ccc3OCC)nc12` [SLD, sildenafil], the “Selectivity for PDE5” value in the series with PDE5 was 41 times.

`CN1CC(=O)N2[C@H](c3ccc4c(c3)OCO4)c3[nH]c4ccccc4c3C[C@@H]2C1=O` [TAD, Tadalafil]: the “Selectivity for PDE5” value in the series on PDE5 is 1000 times. In series [1] (actual conc. 0.5 ng mL^-1), the “Processed sample stability, RE%” value is on record as −2.0%; the “Processed sample stability, calculated conc. (Mean ± SD)” value is 0.490 ± 0.011 ng/mL; the “Freeze–thaw stability, RE%” value is on record as −3.8%; the “Freeze–thaw stability, calculated conc. (Mean ± SD)” value was 0.481 ± 0.022 ng/mL. Besides, in series [1] (actual conc. 0.5 ng mL^-1), the “Long term stability, RE%” value is −2.60% and the “Long term stability, calculated conc. (Mean ± SD)” value is 0.487 ± 0.018 ng/mL. Moreover, in series [1] (setting [2]), the “Benchtop stability, RE%” value is −1.60% and the “Benchtop stability, calculated conc. (Mean ± SD)” value was 0.492 ± 0.012 ng/mL. Also, in series [1] (actual conc. 10 ng mL^-1), the “Processed sample stability, RE%” value came to 0.50%; the “Processed sample stability, calculated conc. (Mean ± SD)” value is 10.05 ± 0.195 ng/mL; the “Freeze–thaw stability, calculated conc. (Mean ± SD)” value was 9.85 ± 0.263 ng/mL; the “Long term stability, RE%” value stood at 1.10%. In series [1] (actual conc. 10 ng mL^-1), the “Long term stability, calculated conc. (Mean ± SD)” value is 10.11 ± 0.219 ng/mL. Besides, in series [1] (actual conc. 10 ng mL^-1, room temperature 6 h), the “Benchtop stability, calculated conc. (Mean ± SD)” value is 9.98 ± 0.251 ng/mL. For the same molecule, in series [1] (actual conc. 100 ng mL^-1), the “Processed sample stability, calculated conc. (Mean ± SD)” value is 99.48 ± 1.824 ng/mL; the “Freeze–thaw stability, RE%” value is 0.22%; the “Freeze–thaw stability, calculated conc. (Mean ± SD)” value is 100.22 ± 2.054 ng/mL. In series [1] (actual conc. 100 ng mL^-1, room temperature 6 h), the “Benchtop stability, calculated conc. (Mean ± SD)” value is 99.90 ± 1.850 ng/mL. Also, in series [1] (all four stability tests, RE% and RSD% within 15%), the “Stability in rat plasma under the storage and processing situations” value is reported as “stable”.

These data come from paper PMC9508631 (Saudi Pharmaceutical Journal : SPJ, 2022).
